Data taken from ChEMBL document CHEMBL1125023, “Flexible N-methyl-4-phenyl-1,2,3,6-tetrahydropyridine analogues: synthesis and monoamine oxidase catalyzed bioactivation” (J Med Chem, 1990).

Species: Rattus norvegicus
Assay: Tested for pargyline-induced inhibition of MAO-catalyzed oxidation in rat brain mitochondria (Specific inhibitor = Pargyline hydrochloride at 2.5 uM) (Control = 33.85)
Assay type: functional

| Compound | Inhibition ((nM of H202) min-1 (ug of protein)-1) |
| --- | --- |
| CN1CC=C(Cc2cccs2)CC1 | 10.9 |

Molecular target: T1, Monoamine oxidase (Rattus norvegicus, UniProt P19643+P21396)
T1 sequence (P19643 whole entry): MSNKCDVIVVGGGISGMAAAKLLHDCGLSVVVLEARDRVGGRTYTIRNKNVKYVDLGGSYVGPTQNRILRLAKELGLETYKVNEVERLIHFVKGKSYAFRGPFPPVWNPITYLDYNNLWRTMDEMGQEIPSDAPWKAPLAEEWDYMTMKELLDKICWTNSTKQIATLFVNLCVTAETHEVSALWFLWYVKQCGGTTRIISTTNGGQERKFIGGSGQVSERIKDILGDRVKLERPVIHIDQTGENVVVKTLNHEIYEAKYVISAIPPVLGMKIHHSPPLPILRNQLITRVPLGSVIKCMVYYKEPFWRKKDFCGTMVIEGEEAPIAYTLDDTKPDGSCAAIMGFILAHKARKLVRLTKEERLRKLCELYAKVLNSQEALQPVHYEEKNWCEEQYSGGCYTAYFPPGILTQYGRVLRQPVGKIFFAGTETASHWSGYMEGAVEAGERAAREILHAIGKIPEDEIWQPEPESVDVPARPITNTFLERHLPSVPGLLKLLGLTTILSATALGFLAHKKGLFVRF
T1 sequence (P21396 whole entry): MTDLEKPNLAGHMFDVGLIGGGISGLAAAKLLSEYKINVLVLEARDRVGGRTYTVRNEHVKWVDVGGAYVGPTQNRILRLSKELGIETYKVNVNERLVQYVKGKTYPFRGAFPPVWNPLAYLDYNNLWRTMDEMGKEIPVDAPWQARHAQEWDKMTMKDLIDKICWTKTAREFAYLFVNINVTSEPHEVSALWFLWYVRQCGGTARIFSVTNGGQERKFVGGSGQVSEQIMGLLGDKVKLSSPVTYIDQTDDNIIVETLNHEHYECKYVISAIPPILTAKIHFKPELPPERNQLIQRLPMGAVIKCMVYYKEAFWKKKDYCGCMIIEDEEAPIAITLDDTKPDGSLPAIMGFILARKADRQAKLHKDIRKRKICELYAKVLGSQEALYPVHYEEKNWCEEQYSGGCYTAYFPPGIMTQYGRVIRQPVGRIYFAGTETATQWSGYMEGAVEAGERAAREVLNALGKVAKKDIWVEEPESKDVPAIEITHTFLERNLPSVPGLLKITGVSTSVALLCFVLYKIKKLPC
Assay: (§1) Kinetic constant (Km) determined in rat brain mitochondria
Method in brief: (§2)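 Mitochondria from rat brain were isolated by differential centrifugation with a Ficoll gradient, lysed in pH 7.4 phosphate buffer with sodium azide, and diluted to 400–800 μg protein/mL. Incubations at 37 °C for 30 min used seven substrate concentrations from 0.0125 to 1 mM, plus 2 and 4 mM for poor substrates. H2O2 was read with ABTS–horseradish peroxidase. Km and Vmax came from Lineweaver-Burk plots: three days, duplicates, mean of six ± SD.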

| Km [µM] | Compound |
| --- | --- |
| 20.8 | CN1CC=C(CCc2cccc(Cl)c2)CC1 |
| 70.2 | CC(C1=CCN(C)CC1)c1ccccc1 (stereo not given) |
| 169 | NCc1ccccc1 [BENZYLAMINE] |
| 36.1 | CN1CC=C(Cc2ccc(I)cc2)CC1 |
| 57.2 | CN1CC=C(C(Oc2ccc(Br)cc2)c2ccccc2)CC1 (stereo not given) |
| 363 | CN1CC=C(Cc2ccc(O)cc2)CC1 |
| 187 | CN1CC=C(/C=C/c2cccc(Br)c2)CC1 |
| 24.8 | COc1ccc(CC2=CCN(C)CC2)cc1 |
| 15.9 | Cc1ccc(CC2=CCN(C)CC2)cc1 |

Tested on: Monoamine oxidase (Rattus norvegicus)
Assay: Percent inhibition of MAO-catalyzed oxidation in rat brain mitochondria induced by pargyline

| Inhibition [%] | Compound |
| --- | --- |
| 8 | CN1CC=C(Cc2cccc3ccccc23)CC1 |
| 54 | CN1CC=C(CCc2ccccc2)CC1 |
| 68 | CN1CC=C(Cc2cccs2)CC1 |

Molecular target: T1, Monoamine oxidase
Assay: as §1
Method in brief: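 Rat brain mitochondria (Ficoll gradient, lysed in phosphate buffer pH 7.4 with azide) at 400–800 μg protein/mL. Incubated 30 min at 37 °C with substrate at 0.0125–1 mM, plus 2 and 4 mM for poor substrates. H2O2 read by ABTS–horseradish peroxidase against a standard curve. Km by Lineweaver-Burk; three separate days in duplicate, mean of six ± SD.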

| Compound | Km [µM] |
| --- | --- |
| CN1CC=C(c2ccccc2)CC1 | 134 |

Molecular target: T1, Monoamine oxidase
Assay: Ratio of Kinetic constants (Km vs. Vmax).
Assay type: protein assay

| Ratio | Compound |
| --- | --- |
| 3.71 | Cc1ccccc1CC1=CCN(C)CC1 |
| 4.44 | CN1CC=C(CCc2cccc(Cl)c2)CC1 |
| 5.03 | CN1CC=C(Cc2cccc3ccccc23)CC1 |
| 6.95 | Cc1cccc(CC2=CCN(C)CC2)c1 |
| 1.26 | CC(C1=CCN(C)CC1)c1ccccc1 (stereo not given) |
| 2.38 | CN1CC=C(Cc2ccc(I)cc2)CC1 |
| 9.36 | CN1CC=C(Cc2ccccc2)CC1 |
| 0.74 | CN1CC=C(C(Oc2ccc(Br)cc2)c2ccccc2)CC1 (stereo not given) |
| 0.38 | CN1CC=C(Cc2ccc(O)cc2)CC1 |
| 0.565 | CN1CC=C(/C=C/c2cccc(Br)c2)CC1 |
| 7.87 | COc1ccc(CC2=CCN(C)CC2)cc1 |
| 3.74 | CN1CC=C(CCc2ccccc2)CC1 |
| 5.15 | CN1CC=C(Cc2ccc(Cl)cc2)CC1 |
| 9.86 | CN1CC=C(Cc2cccs2)CC1 |
| 5.17 | Cc1ccc(CC2=CCN(C)CC2)cc1 |

Molecular target: T1, Monoamine oxidase
Assay: Kinetic constant (Vmax) determined in rat brain mitochondria.
Method in brief: as §2

| Compound | Vmax |
| --- | --- |
| Cc1ccccc1CC1=CCN(C)CC1 | 21933000 (nM of H202) min-1 (ug of protein)-1 |
| CN1CC=C(CCc2cccc(Cl)c2)CC1 | 6477000 (nM of H202) min-1 (ug of protein)-1 |
| CN1CC=C(Cc2cccc3ccccc23)CC1 | 38233000 (nM of H202) min-1 (ug of protein)-1 |
| Cc1cccc(CC2=CCN(C)CC2)c1 | 45533000 (nM of H202) min-1 (ug of protein)-1 |
| CC(C1=CCN(C)CC1)c1ccccc1 (stereo not given) | 4187000 (nM of H202) min-1 (ug of protein)-1 |
| NCc1ccccc1 [BENZYLAMINE] | 33600000 (nM of H202) min-1 (ug of protein)-1 |
| CN1CC=C(Cc2ccc(I)cc2)CC1 | 6290000 (nM of H202) min-1 (ug of protein)-1 |
| CN1CC=C(Cc2ccccc2)CC1 | 39800000 (nM of H202) min-1 (ug of protein)-1 |
| CN1CC=C(c2ccccc2)CC1 | 27033000 (nM of H202) min-1 (ug of protein)-1 |
| CN1CC=C(C(Oc2ccc(Br)cc2)c2ccccc2)CC1 (stereo not given) | 3137000 (nM of H202) min-1 (ug of protein)-1 |
| CN1CC=C(Cc2ccc(O)cc2)CC1 | 9850000 (nM of H202) min-1 (ug of protein)-1 |
| CN1CC=C(/C=C/c2cccc(Br)c2)CC1 | 2690000 (nM of H202) min-1 (ug of protein)-1 |
| COc1ccc(CC2=CCN(C)CC2)cc1 | 18000000 (nM of H202) min-1 (ug of protein)-1 |
| CN1CC=C(CCc2ccccc2)CC1 | 38533000 (nM of H202) min-1 (ug of protein)-1 |
| CN1CC=C(Cc2ccc(Cl)cc2)CC1 | 23900000 (nM of H202) min-1 (ug of protein)-1 |
| CN1CC=C(Cc2cccs2)CC1 | 38133000 (nM of H202) min-1 (ug of protein)-1 |
| Cc1ccc(CC2=CCN(C)CC2)cc1 | 8.1e+06 (nM of H202) min-1 (µg of protein)-1 |

Species: Rattus norvegicus
Assay: as §1
Assay type: functional
Method in brief: as §2

| Km [µM] | Compound |
| --- | --- |
| 58.8 | Cc1ccccc1CC1=CCN(C)CC1 |
| 76.5 | CN1CC=C(Cc2cccc3ccccc23)CC1 |
| 77.1 | Cc1cccc(CC2=CCN(C)CC2)c1 |
| 44.4 | CN1CC=C(Cc2ccccc2)CC1 |
| 119 | CN1CC=C(CCc2ccccc2)CC1 |
| 49.4 | CN1CC=C(Cc2ccc(Cl)cc2)CC1 |
| 42.2 | CN1CC=C(Cc2cccs2)CC1 |

Species: Rattus norvegicus
Assay: Tested for pargyline-induced inhibition of MAO-catalyzed oxidation in rat brain mitochondria (Specific inhibitor = Pargyline hydrochloride at 2.5 uM) (Control = 28.60)
Assay type: functional

| Compound | Inhibition ((nM of H202) min-1 (ug of protein)-1) |
| --- | --- |
| CN1CC=C(Cc2cccc3ccccc23)CC1 | 26.4 |

Species: Rattus norvegicus
Assay: Tested for pargyline-induced inhibition of MAO-catalyzed oxidation in rat brain mitochondria (Specific inhibitor = Pargyline hydrochloride at 2.5 uM) (Control = 30.65)
Assay type: functional

| Compound | Inhibition ((nM of H202) min-1 (ug of protein)-1) |
| --- | --- |
| Cc1cccc(CC2=CCN(C)CC2)c1 | 9.49 |

Species: Rattus norvegicus
Assay: Tested for pargyline-induced inhibition of MAO-catalyzed oxidation in rat brain mitochondria (Specific inhibitor = Pargyline hydrochloride at 2.5 uM) (Control = 31.40)
Assay type: functional

| Compound | Inhibition ((nM of H202) min-1 (ug of protein)-1) |
| --- | --- |
| CN1CC=C(Cc2ccccc2)CC1 | 3.71 |

Molecular target: T1, Monoamine oxidase
Assay: Tested for pargyline-induced inhibition of MAO-catalyzed oxidation in rat brain mitochondria (Specific inhibitor = Pargyline hydrochloride at 2.5 uM) (Control = 16.58)
Assay type: functional

| Compound | Inhibition |
| --- | --- |
| CN1CC=C(c2ccccc2)CC1 | 0 (nM of H202) min-1 (ug of protein)-1 |

Species: Rattus norvegicus
Assay: Tested for pargyline-induced inhibition of MAO-catalyzed oxidation in rat brain mitochondria (Specific inhibitor = Pargyline hydrochloride at 2.5 uM) (Control = 18.87)
Assay type: functional

| Compound | Inhibition ((nM of H202) min-1 (ug of protein)-1) |
| --- | --- |
| CN1CC=C(Cc2ccc(Cl)cc2)CC1 | 10.3 |

Species: Rattus norvegicus
Assay: Tested for pargyline-induced inhibition of MAO-catalyzed oxidation in rat brain mitochondria (Specific inhibitor = Pargyline hydrochloride at 2.5 uM) (Control = 17.95)
Assay type: functional

| Compound | Inhibition ((nM of H202) min-1 (ug of protein)-1) |
| --- | --- |
| CN1CC=C(CCc2ccccc2)CC1 | 8.22 |

Species: Rattus norvegicus
Assay: Tested for pargyline-induced inhibition of MAO-catalyzed oxidation in rat brain mitochondria (Specific inhibitor = Pargyline hydrochloride at 2.5 uM) (Control = 19.20)
Assay type: functional

| Compound | Inhibition ((nM of H202) min-1 (ug of protein)-1) |
| --- | --- |
| Cc1ccccc1CC1=CCN(C)CC1 | 9.24 |
